The test system of assay [1] is Escherichia coli. In words: Antibacterial activity against aminoglycoside-susceptible Escherichia coli ATCC 25922 after 12 to 18 hrs. It is filed as functional. In a few lines:
(§1)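 Broth microdilution MIC. Bacteria grown in Trypticase Soy broth at 35 °C for 1–2 h, then diluted with broth to an absorbance of 0.08–0.1 at 625 nm. This suspension was further diluted into broth and dispensed into 96-well plates containing 2-fold serial dilutions of compound. Plates were incubated 12–18 h at 35 °C. MIC is the lowest concentration inhibiting growth, repeated at least three times.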

Assay [2] concerns Staphylococcus aureus. In words: Antibacterial activity against aminoglycoside-susceptible Staphylococcus aureus ATCC 25923 after 12 to 18 hrs. It is filed as functional. In a few lines: as §1
Assay [3] has as its system Klebsiella pneumoniae. In words: Antibacterial activity against aminoglycoside-susceptible Klebsiella pneumoniae ATCC 13883 after 12 to 18 hrs. Format: functional. In a few lines: as §1
For assay [4], the system named is Pseudomonas aeruginosa. In words: Antibacterial activity against aminoglycoside-resistant Pseudomonas aeruginosa ATCC 27853 after 12 to 18 hrs. Format: functional. In a few lines:
(§2)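 Broth microdilution MIC. Bacteria grown in Trypticase Soy broth at 35 °C for 1–2 h, then adjusted to absorbance 0.08–0.1 at 625 nm. This suspension was diluted into 10 mL broth and dispensed into wells, and 2-fold serial dilutions of compound were added. Plates were incubated at 35 °C for 12–18 h. MIC was the lowest concentration inhibiting growth, with at least three repeats.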

Assay [5] concerns Staphylococcus aureus. The experiment in a line: Antibacterial activity against aminoglycoside-resistant Staphylococcus aureus ATCC 33591 after 12 to 18 hrs. It is filed as functional. In a few lines:
as §2

The test system of assay [6] is Klebsiella pneumoniae. In words: Antibacterial activity against aminoglycoside-resistant Klebsiella pneumoniae ATCC 700603 after 12 to 18 hrs.

Each structure is given as a SMILES string. In brackets after ≈: the same amount, converted by molar mass.

A word on the MIC: it is the smallest concentration in the dilution series that meets the test's criterion for growth inhibition. Low readings indicate greater potency, high ones weaker potency.

Take `CCCCCCNC(=O)O[C@@H]1[C@@H](OC(=O)NCCCCCC)[C@H](N)C[C@H](N)[C@H]1O[C@@H]1CC[C@H](N)[C@@H](CN)O1`: the MIC is 125 µg/mL (≈ 229 µM) in assay [1]; 32 µg/mL (≈ 58.7 µM) in assay [2]; 4 µg/mL (≈ 7.34 µM) in assay [3]; 16 µg/mL (≈ 29.4 µM) in assay [4]; 16 µg/mL (≈ 29.4 µM) in assay [5]; at least 250 µg/mL in assay [6].

Consider `NC[C@@H]1CC[C@@H](N)[C@@H](O[C@H]2[C@H](O)[C@@H](O[C@@H]3O[C@H](CO)[C@@H](O)[C@H](O)[C@H]3O)[C@H](N)C[C@@H]2N)O1`, for which the MIC in assay [1] stood at 64 µg/mL (≈ 141 µM); in assay [2], 125 µg/mL (≈ 276 µM).

With `NC[C@H]1O[C@H](O[C@H]2[C@H](O)[C@@H](O[C@@H]3O[C@H](CO)[C@@H](O)[C@H](O)[C@H]3O)[C@H](N)C[C@@H]2N)CC[C@@H]1N`, the MIC in assay [1] and in assay [2] was at least 250 µg/mL in each case.

Consider `C[C@H]1O[C@@H](O[C@@H]2[C@@H](O)[C@H](O[C@@H]3CC[C@H](N)[C@@H](CN)O3)[C@@H](N)C[C@H]2N)[C@H](O)[C@@H](N)[C@@H]1O`, for which the MIC in assay [1] came out at 16 µg/mL (≈ 36.7 µM); in assay [2] it was 8 µg/mL (≈ 18.4 µM).

Take `CCCCCCNC(=O)O[C@@H]1[C@@H](O)[C@H](O[C@H]2O[C@H](CN)[C@@H](O)[C@H](O)[C@H]2N)[C@@H](N)C[C@H]1N`: the MIC in assay [3] was 16 µg/mL (≈ 35.6 µM); in assay [4], 64 µg/mL (≈ 142 µM); in assay [5] it was at least 250 µg/mL; in assay [6], 125 µg/mL (≈ 278 µM).

On to `CCCCCCNC(=O)O[C@@H]1[C@@H](O)[C@H](O[C@H]2O[C@H](CN)CC[C@H]2N)[C@@H](N)C[C@H]1N`, for which the MIC in assay [1] was at least 250 µg/mL; in assay [2], 125 µg/mL (≈ 299 µM); in assay [3], 16 µg/mL (≈ 38.3 µM); in assay [4], 16 µg/mL (≈ 38.3 µM); in assay [5] it was 64 µg/mL (≈ 153 µM); in assay [6], 125 µg/mL (≈ 299 µM).

`CCCCCCNC(=O)O[C@@H]1[C@@H](O)[C@H](O[C@@H]2CC[C@H](N)[C@@H](CN)O2)[C@@H](N)C[C@H]1N`: the MIC in assay [1] was at least 250 µg/mL; in assay [2] it was 32 µg/mL (≈ 76.6 µM); in assay [3], 16 µg/mL (≈ 38.3 µM); in assay [4], 16 µg/mL (≈ 38.3 µM); in assay [5] it was 64 µg/mL (≈ 153 µM); in assay [6] it was at least 250 µg/mL.

Take `C[C@H]1O[C@@H](O[C@@H]2[C@@H](O)[C@H](N)C[C@H](N)[C@H]2O[C@H]2O[C@H](CN)CC[C@H]2N)[C@@H](O)[C@@H](O)[C@@H]1N`: the MIC in assay [1] is 16 µg/mL (≈ 36.7 µM); in assay [2], 4 µg/mL (≈ 9.18 µM).

Consider `NC[C@H]1O[C@H](O[C@H]2[C@H](O)[C@@H](O)[C@H](N)C[C@@H]2N)CC[C@@H]1N`, for which the minimum inhibitory concentration (MIC) in assay [1] was at least 250 µg/mL; in assay [2], 64 µg/mL (≈ 220 µM).

Consider `CCCCCCNC(=O)O[C@@H]1[C@@H](OC(=O)NCCCCCC)[C@H](N)C[C@H](N)[C@H]1O[C@H]1O[C@H](CN)[C@@H](O)[C@H](O)[C@H]1N`, for which the MIC was found to be 32 µg/mL (≈ 55.5 µM) in assay [3], 125 µg/mL (≈ 217 µM) in assay [4], 125 µg/mL (≈ 217 µM) in assay [5] and 125 µg/mL (≈ 217 µM) in assay [6].

As for `C[C@H]1O[C@@H](O[C@@H]2[C@@H](O)[C@H](N)C[C@H](N)[C@H]2O[C@@H]2CC[C@H](N)[C@@H](CN)O2)[C@@H](O)[C@@H](O)[C@@H]1N`, the MIC in assay [1] and in assay [2] was 125 µg/mL (≈ 287 µM) throughout.

With `NC[C@@H]1CC[C@@H](N)[C@@H](O[C@H]2[C@H](O)[C@@H](O[C@@H]3OC[C@@H](O)[C@H](N)[C@H]3O)[C@H](N)C[C@@H]2N)O1`, the figures for the MIC in assay [1] and in assay [2] were 4 µg/mL (≈ 9.49 µM) and 2 µg/mL (≈ 4.75 µM), respectively.

Consider `NC[C@@H]1O[C@H](O[C@H]2[C@@H](O)[C@H](O[C@@H]3[C@@H](O)[C@H](N)C[C@H](N)[C@H]3O[C@H]3O[C@H](CN)[C@@H](O)[C@H](O)[C@H]3N)O[C@@H]2CO)[C@H](N)[C@@H](O)[C@@H]1O` [FRAMYCETIN], for which the MIC in assay [1] worked out at 4 µg/mL (≈ 6.51 µM); in assay [2], 1 µg/mL (≈ 1.63 µM).

Take `NC[C@@H]1CC[C@@H](N)[C@@H](O[C@H]2[C@H](O)[C@@H](O)[C@H](N)C[C@@H]2N)O1` [GENTAMINE C1A]: the MIC in assay [1] worked out at 32 µg/mL (≈ 110 µM); in assay [2], 16 µg/mL (≈ 55.1 µM).

With `NC[C@H]1O[C@H](O[C@H]2[C@H](O)[C@@H](O[C@H]3O[C@H](CO)[C@@H](O)[C@H](N)[C@H]3O)[C@H](N)C[C@@H]2N)[C@H](O)[C@@H](O)[C@@H]1O` [KANAMYCIN], the values for the MIC in assay [1] and in assay [2] were 4 µg/mL (≈ 8.26 µM) and 2 µg/mL (≈ 4.13 µM), respectively.

On to `NC[C@H]1O[C@H](O[C@H]2[C@H](O)[C@@H](O)[C@H](N)C[C@@H]2N)[C@H](N)[C@@H](O)[C@@H]1O` [NEAMINE], for which the MIC in assay [1] came out at 32 µg/mL (≈ 99.3 µM); in assay [2] it was 4 µg/mL (≈ 12.4 µM); in assay [3], 2 µg/mL (≈ 6.2 µM); in assay [4] it was 64 µg/mL (≈ 199 µM); in assay [5], 125 µg/mL (≈ 388 µM); in assay [6], 16 µg/mL (≈ 49.6 µM).

(Values after ChEMBL document CHEMBL1157553, “Synthesis of novel aminoglycosides via allylic azide rearrangement for investigating the significance of 2'-amino group” (2010).)
